Data on 11 molecules can be found in ChEMBL document CHEMBL4732241, “Synthesis of artemisinin-piperazine-furan ether hybrids and evaluation of in vitro cytotoxic activity” (Eur J Med Chem, 2021).

Assay [1] has as its system SMMC-7721. Put plainly: Cytotoxicity against human SMMC-7721 cells assessed as cell viability after 24 hrs by MTT assay. It is filed as functional, cell-based. Particulars: SMMC-7721, 24 h. The method in brief:
(§1)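 Cells pre-cultured 24 h at 37 C, then exposed for 24 h to compounds at […], with drug-free and DMSO solvent controls. MTT read-out: formazan dissolved in DMSO, absorbance at 568 nm. Inhibition rate taken relative to the negative control. IC50 from triplicate measurements.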

In assay [2] the test system is L02. The assay is described as follows: Cytotoxicity against human L02 cells assessed as cell viability after 24 hrs by MTT assay. In kind it is functional, cell-based. The conditions noted are these: L02, 24 h. Summed up: as §1
(In general: Formazan colour is commonly taken as a measure of viable cells.)

Assay [3] relates to Huh-7. Put plainly: Cytotoxicity against human HUH-7 cells assessed as cell viability after 48 hrs by MTT assay. It is filed as functional, cell-based. The conditions noted are these: Huh-7, 48 h. The method in brief: (§2)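 Cells pre-cultured 24 h at 37 C, then given fresh medium with compound at […] alongside drug-free and DMSO solvent controls. Incubated 48 h at 37 C, then MTT (2 mg/mL in PBS) added for 4 h. Formazan dissolved in DMSO and A568 read. Inhibition rate taken relative to the negative control. IC50 from triplicate measurements.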

Assay [4] deals with SMMC-7721. Put plainly: Induction of apoptosis in human SMMC-7721 cells assessed as viable cells at 0.1 ug/ml after 48 hrs annexin V-[…]/PI by flow cytometry (reference value: 93.54 to 94.31%). In kind it is functional. The conditions noted are these: read-out: Activity. In general terms: A flow cytometer gives signals particle by particle.
Assay [5] relates to SMMC-7721. The assay is described as follows: Cytotoxicity against human SMMC-7721 cells assessed as cell viability after 48 hrs by MTT assay. It is filed as functional, cell-based. The conditions noted are these: SMMC-7721, 48 h. Summed up: as §2
Assay [6] in a line: Cytotoxicity against human HCCLM3 cells assessed as cell viability after 48 hrs by MTT assay. The conditions noted are these: HCCLM3, 48 h. It is filed as functional, cell-based. Summed up: as §2
In assay [7] the test system is SMMC-7721. Put plainly: Induction of apoptosis in human SMMC-7721 cells assessed as necrotic cells at 100 ug/ml after 48 hrs annexin V-[…]/PI by flow cytometry (reference value: 0.15 to 0.29%). Particulars: dose 100 µg/ml. In kind it is functional.
Assay [8] has as its system SMMC-7721. Put plainly: Induction of apoptosis in human SMMC-7721 cells assessed as early apoptotic cells at 10 ug/ml after 48 hrs annexin V-[…]/PI by flow cytometry (reference value: 3.3 to 3.16%). In kind it is functional. The conditions noted are these: dose 10 µg/ml.
Assay [9] relates to SMMC-7721. The assay is described as follows: Induction of apoptosis in human SMMC-7721 cells assessed as late apoptotic cells at 0.1 ug/ml after 48 hrs annexin V-[…]/PI by flow cytometry (reference value: 2.42 to 3%). It is filed as functional. Particulars: dose 0.1 µg/ml.
In assay [10] the test system is MCF-10A. Put plainly: Cytotoxicity against human MCF-10A cells assessed as cell viability after 48 hrs by MTT assay. It is filed as cell-based. The method in brief: as §2
Assay [11] deals with SMMC-7721. The assay is described as follows: Induction of apoptosis in human SMMC-7721 cells assessed as viable cells at 10 ug/ml after 48 hrs annexin V-[…]/PI by flow cytometry (reference value: 93.54 to 94.31%). Particulars: read-out: Activity. It is filed as functional.
The subject of assay [12] is MHCC97H. Put plainly: Cytotoxicity against human MHCC97H cells assessed as cell viability after 48 hrs by MTT assay. It is filed as functional, cell-based. The method in brief: as §2
The subject of assay [13] is MCF7. Put plainly: Cytotoxicity against human MCF7 cells assessed as cell viability after 48 hrs by MTT assay. In kind it is functional, cell-based. The conditions noted are these: MCF7, 48 h. Summed up: as §2
Assay [14] deals with SMMC-7721. The assay is described as follows: Induction of apoptosis in human SMMC-7721 cells assessed as late apoptotic cells at 10 ug/ml after 48 hrs annexin V-[…]/PI by flow cytometry (reference value: 2.42 to 3%). Particulars: dose 10 µg/ml. It is filed as functional.
Assay [15] has as its system SMMC-7721. The assay is described as follows: Induction of apoptosis in human SMMC-7721 cells assessed as necrotic cells at 0.1 ug/ml after 48 hrs annexin V-[…]/PI by flow cytometry (reference value: 0.15 to 0.29%). In kind it is functional. Particulars: dose 0.1 µg/ml.
Assay [16] concerns CCD-18Co. Put plainly: Cytotoxicity against human CCD-18C0 cells assessed as cell viability after 48 hrs by MTT assay. It is filed as functional, cell-based. The method in brief:
as §2

Assay [17] concerns SMMC-7721. The assay is described as follows: Induction of apoptosis in human SMMC-7721 cells assessed as late apoptotic cells at 100 ug/ml after 48 hrs annexin V-[…]/PI by flow cytometry (reference value: 2.42 to 3%). In kind it is functional. Particulars: dose 100 µg/ml.
For assay [18], the system named is HCT-116. The assay is described as follows: Cytotoxicity against human HCT-116 cells assessed as cell viability after 48 hrs by MTT assay. The conditions noted are these: HCT-116, 48 h. In kind it is functional, cell-based. The method in brief: as §2
The subject of assay [19] is SMMC-7721. Put plainly: Cytotoxicity against human SMMC-7721 cells assessed as cell viability after 48 hrs in presence of 100 umol/L FeSO4 by MTT assay. Particulars: SMMC-7721, 48 h. It is filed as functional, cell-based.
The subject of assay [20] is SMMC-7721. The assay is described as follows: Induction of apoptosis in human SMMC-7721 cells assessed as early apoptotic cells at 100 ug/ml after 48 hrs annexin V-[…]/PI by flow cytometry (reference value: 3.3 to 3.16%). Particulars: dose 100 µg/ml. In kind it is functional.
For assay [21], the system named is SMMC-7721. The assay is described as follows: Induction of apoptosis in human SMMC-7721 cells assessed as early apoptotic cells at 0.1 ug/ml after 48 hrs annexin V-[…]/PI by flow cytometry (reference value: 3.3 to 3.16%). Particulars: dose 0.1 µg/ml. It is filed as functional.
For assay [22], the system named is SMMC-7721. Put plainly: Induction of apoptosis in human SMMC-7721 cells assessed as necrotic cells at 10 ug/ml after 48 hrs annexin V-[…]/PI by flow cytometry (reference value: 0.15 to 0.29%). It is filed as functional. Particulars: dose 10 µg/ml.
Assay [23] deals with SMMC-7721. Put plainly: Induction of apoptosis in human SMMC-7721 cells assessed as viable cells at 100 ug/ml after 48 hrs annexin V-[…]/PI by flow cytometry (reference value: 93.54 to 94.31%). It is filed as functional. The conditions noted are these: read-out: Activity.

For the molecule `CCOC1OC(=O)C(Cl)=C1N1CCN([C@@H]2O[C@@H]3O[C@@]4(C)CC[C@H]5[C@H](C)CC[C@@H]([C@H]2C)[C@@]35OO4)CC1` (stereo partly drawn), the IC50 – broadly, the concentration that gives 50% inhibition – was 0.56 µM in [1] and over 0.7 µM in assay [2].

Regarding `COC1OC(=O)C(Br)=C1N1CCN([C@@H]2O[C@@H]3O[C@@]4(C)CC[C@H]5[C@H](C)CC[C@@H]([C@H]2C)[C@@]35OO4)CC1` (stereo partly drawn), the IC50 was 0.29 µM in [1] and 0.26 µM in assay [2].

`CC[C@]1(O)C[C@H]2CN(CCc3c([nH]c4ccccc34)[C@@](C(=O)OC)(c3cc4c(cc3OC)N(C=O)[C@H]3[C@@](O)(C(=O)OC)[C@H](OC(C)=O)[C@]5(CC)C=CCN6CC[C@]43[C@@H]65)C2)C1` [VINCRISTINE]: the IC50 turned out to be 0.27 µM in assay [1] and 0.3 µM in [2].

Regarding `C[C@H]1[C@H](O)O[C@@H]2O[C@@]3(C)CC[C@H]4[C@H](C)CC[C@@H]1[C@@]24OO3`, the IC50 in assay [1] is over 0.7 µM; in [2], 0.22 µM.

With `CCOC1OC(=O)C(Br)=C1N1CCN([C@@H]2O[C@@H]3O[C@@]4(C)CC[C@H]5[C@H](C)CC[C@@H]([C@H]2C)[C@@]35OO4)CC1` (stereo partly drawn), the results for the IC50 in assay [1] and in [2] were 0.43 µM and 0.5 µM, respectively.

For `C[C@@H]1CC[C@H]2[C@@H](C)C(=O)O[C@@H]3O[C@@]4(C)CC[C@@H]1[C@]32OO4` [ARTEMISININ], the IC50 was 0.63 µM in assay [1] and 0.43 µM in assay [2].

`COC1OC(=O)C(Cl)=C1N1CCN([C@@H]2O[C@@H]3O[C@@]4(C)CC[C@H]5[C@H](C)CC[C@@H]([C@H]2C)[C@@]35OO4)CC1` (stereo partly drawn): the IC50 stood at 0.16 µM in assay [3]; 0.26 µM in assay [1]; 0.11 µM in assay [5]; 0.1 µM in [6]; 0.22 µM in [10]; 0.1 µM in [12]. Also, the IC50 in assay [13] amounted to 0.08 µM; in [16], 0.1 µM; in assay [18], 0.1 µM; in [2] it was 0.32 µM; in assay [19], 0.1 µM. The viability at 0.1 µg/mL in assay [4] amounted to 88.6%. Also, the Activity in assay [7] is listed as 0.73%; in assay [8], 8.77%; in [9], 3.21%; in [14] it was 6.06%; in [15] it was 0.14%; in assay [17], 14.42%. Further, the Activity was 20.35% in assay [20], 4.26% in assay [21] and 0.49% in assay [22]. Further, the viability at 10 µg/mL in assay [11] was found to be 82.1%. In assay [23], the viability at 100 µg/mL was determined as 60.3%.

As to `CC(C)[C@H]1CC[C@H](C)C[C@@H]1O[C@H]1OC(=O)C(Cl)=C1N1CCN([C@@H]2O[C@@H]3O[C@@]4(C)CC[C@H]5[C@H](C)CC[C@@H]([C@H]2C)[C@@]35OO4)CC1`, the IC50 came out at 0.52 µM in assay [1] and 0.64 µM in assay [2].

As for `CC(C)[C@H]1CC[C@H](C)C[C@@H]1O[C@H]1OC(=O)C(Br)=C1N1CCN([C@@H]2O[C@@H]3O[C@@]4(C)CC[C@H]5[C@H](C)CC[C@@H]([C@H]2C)[C@@]35OO4)CC1`, the IC50 in assay [1] turned out to be 0.39 µM; in assay [2], 0.36 µM.

Consider `C[C@H]1[C@H](N2CCN(C3=C(Br)C(=O)O[C@@H]3O[C@H]3CC4CCC3(C)C4(C)C)CC2)O[C@@H]2O[C@@]3(C)CC[C@H]4[C@H](C)CC[C@@H]1[C@@]24OO3`, for which the IC50 in [1] and in assay [2] was 0.48 µM throughout.

As for `C[C@H]1[C@H](N2CCN(C3=C(Cl)C(=O)OC3O[C@H]3CC4CCC3(C)C4(C)C)CC2)O[C@@H]2O[C@@]3(C)CC[C@H]4[C@H](C)CC[C@@H]1[C@@]24OO3` (stereo partly drawn), the IC50 in assay [1] turned out to be 0.57 µM; in [2], 0.46 µM.
